Measured values reported in ChEMBL document CHEMBL4831496, “Noncovalent EGFR T790M/L858R inhibitors based on diphenylpyrimidine scaffold: Design, synthesis, and bioactivity evaluation for the treatment of NSCLC” (Eur J Med Chem, 2021).
Activity calls are given as the source filed them. The calls are words filed in the database; no cut-off is given here.

Columns and labels:
[1] = Elimination half life in Sprague-Dawley rat at 25 mg/kg, iv measured for 24 hrs by LC-MS/MS analysis; format: ADME, organism-based; conditions: in vivo, read-out: beta t1/2 (converted)
Outline: (§1)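 Male Sprague-Dawley rats (200 ± 20 g), acclimatised 1 week at 25 ± 2 °C, 50-60% RH; six rats given 25 mg/kg by tail vein. Retro-orbital blood into heparin at 10, 20, 40 min and 1, 2, 3, 4, 6, 8, 12, 24 h. Plasma ethyl acetate-extracted and quantified by LC-MS/MS, transition m/z 485.3/452.3.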

[2] = test system: NCI-H1975; assay: Induction of apoptosis in human NCI-H1975 cells assessed as late apoptotic cells at 0.5 uM incubated for 48 hrs by AnnexinV/FITC and propidium iodide staining based flow cytometry analysis (reference value: 0.73%); format: functional
[3] = test system: NCI-H1975; assay: Induction of apoptosis in human NCI-H1975 cells assessed as early apoptotic cells at 2 uM incubated for 48 hrs by AnnexinV/FITC and propidium iodide staining based flow cytometry analysis (reference value: 1.39%); format: functional
[4] = Selectivity index, ratio of IC50 for human A-431 cells harboring wild type EGFR (unknown origin) to IC50 for human NCI-H1975 cells harboring EGFR L858R/T790M mutant
[5] = test system: A549; assay: Antiproliferative activity against human A549 cells harboring KRAS G12S mutant assessed as reduction in cell viability incubated for 72 hrs by CCK8 assay; format: functional, cell-based; conditions: A549, 72 h
Outline: (§2)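 Cells kept as monolayers at 37 °C, 5% CO2, seeded 3000-4000/well for 12 h, then exposed to compounds for 72 h. CCK-8 added for 1-2 h at 37 °C, absorbance read at 450 nm. Each dose run in triplicate, experiment repeated at least three times. IC50 taken from dose-response curves.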

[6] = test system: NCI-H1975; assay: Induction of morphological changes in human NCI-H1975 cells assessed as increase in fusiform and sickle cell type abnormal cells at 0.5 to 2 uM incubated for 48 hrs by DAPI staining based fluorescence microscopic analysis; format: functional; conditions: dose 0.5-2 µM
Outline: (§3)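 H1975 cells seeded at about 2 × 10⁵/well for 12 h, then treated. Cells fixed in 10% formaldehyde for 10 min, stained with DAPI for 10 min at room temperature and examined by fluorescence microscopy. Cell shape was also viewed under natural light.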

[7] = test system: NCI-H1975; assay: Induction of apoptosis in human NCI-H1975 cells assessed as necrotic cells at 0.125 uM incubated for 48 hrs by AnnexinV/FITC and propidium iodide staining based flow cytometry analysis (reference value: 2.99%); format: functional
[8] = AUC (0 to infinity) in Sprague-Dawley rat at 25 mg/kg, iv by LC-MS/MS analysis; format: ADME, organism-based; design: route intravenous, time infinity, dose 25 mg/kg; conditions: in vivo; outline: as §1
[9] = test system: NCI-H23; assay: Antiproliferative activity against human NCI-H23 cells harboring KRAS mutant assessed as reduction in cell viability incubated for 72 hrs by CCK8 assay; format: functional, cell-based; conditions: NCI-H23, 72 h; outline: as §2
[10] = test system: NCI-H1975; assay: Induction of apoptosis in human NCI-H1975 cells assessed as early apoptotic cells at 0.125 uM incubated for 48 hrs by AnnexinV/FITC and propidium iodide staining based flow cytometry analysis (reference value: 1.39%); format: functional
[11] = test system: NCI-H1975; assay: Induction of apoptosis in human NCI-H1975 cells assessed as necrotic cells at 2 uM incubated for 48 hrs by AnnexinV/FITC and propidium iodide staining based flow cytometry analysis (reference value: 2.99%); format: functional
[12] = test system: NCI-H1975; assay: Induction of cell cycle arrest in human NCI-H1975 cells assessed as accumulation of cells at S phase at 2 uM incubated for 48 hrs by propidium iodide staining based flow cytometry analysis (reference value: 11.72%); format: functional
[13] = test system: NCI-H1975; assay: Induction of cell cycle arrest in human NCI-H1975 cells assessed as accumulation of cells at G0/G1 phase at 0.5 uM incubated for 48 hrs by propidium iodide staining based flow cytometry analysis (reference value: 58.05%); format: functional
[14] = target: Epidermal growth factor receptor (Homo sapiens, UniProt P00533, L858R/T790M); assay: Inhibition of EGFR L858R/T790M double mutant (unknown origin) measured after 60 mins by ADP-Glo kinase based luminescence assay
[15] = MRT (0 to infinity) in Sprague-Dawley rat at 25 mg/kg, iv by LC-MS/MS analysis; format: ADME, organism-based; conditions: in vivo; outline: as §1
[16] = test system: NCI-H1975; assay: Induction of apoptosis in human NCI-H1975 cells assessed as late apoptotic cells at 2 uM incubated for 48 hrs by AnnexinV/FITC and propidium iodide staining based flow cytometry analysis (reference value: 0.73%); format: functional
[17] = Cytotoxicity against human HBE cells assessed as reduction in cell viability incubated for 72 hrs by CCK8 assay; format: cell-based; outline: as §2
[18] = test system: NCI-H1975; assay: Antiproliferative activity against human NCI-H1975 cells harboring EGFR L858R/T790M mutant assessed as reduction in cell viability incubated for 72 hrs by CCK8 assay; format: functional, cell-based; conditions: NCI-H1975, 72 h; outline: as §2
[19] = test system: NCI-H1975; assay: Induction of cell cycle arrest in human NCI-H1975 cells assessed as accumulation of cells at G2/M phase at 0.125 uM incubated for 48 hrs by propidium iodide staining based flow cytometry analysis (reference value: 30.23%); format: functional
[20] = test system: NCI-H1975; assay: Induction of morphological changes in human NCI-H1975 cells assessed as nuclear fragmentation at 0.5 to 2 uM incubated for 48 hrs under natural light by DAPI staining based fluorescence microscopic analysis; format: functional, cell-based; conditions: dose 0.5-2 µM; outline: as §3
[21] = species: Homo sapiens; assay: Selectivity index, ratio of IC50 for wild type EGFR (unknown origin) to IC50 for EGFR L858R/T790M double mutant (unknown origin)
[22] = test system: L02; assay: Antiproliferative activity against human L02 cells assessed as reduction in cell viability incubated for 72 hrs by CCK8 assay; format: cell-based; conditions: L02, 72 h
[23] = test system: NCI-H1975; assay: Induction of apoptosis in human NCI-H1975 cells assessed as late apoptotic cells at 0.125 uM incubated for 48 hrs by AnnexinV/FITC and propidium iodide staining based flow cytometry analysis (reference value: 0.73%); format: functional
[24] = test system: NCI-H1975; assay: Induction of apoptosis in human NCI-H1975 cells assessed as viable cells at 2 uM incubated for 48 hrs by AnnexinV/FITC and propidium iodide staining based flow cytometry analysis (reference value: 94.9%); format: functional; conditions: read-out: Activity
[25] = test system: NCI-H1975; assay: Induction of morphological changes in human NCI-H1975 cells assessed as chromatin shrinkage and gathering to nuclear membrane at 0.5 to 2 uM incubated for 48 hrs by DAPI staining based fluorescence microscopic analysis; format: functional, cell-based; conditions: dose 0.5-2 µM; outline: as §3
[26] = test system: NCI-H1975; assay: Induction of cell cycle arrest in human NCI-H1975 cells assessed as accumulation of cells at S phase at 0.125 uM incubated for 48 hrs by propidium iodide staining based flow cytometry analysis (reference value: 11.72%); format: functional
[27] = test system: ASPC1; assay: Antiproliferative activity against human ASPC1 cells assessed as reduction in cell viability incubated for 72 hrs by CCK8 assay; format: functional, cell-based; conditions: ASPC1, 72 h; outline: as §2
[28] = test system: NCI-H1975; assay: Induction of apoptosis in human NCI-H1975 cells assessed as necrotic cells at 0.5 uM incubated for 48 hrs by AnnexinV/FITC and propidium iodide staining based flow cytometry analysis (reference value: 2.99%); format: functional
[29] = test system: A-431; assay: Cytotoxicity against human A-431 cells harboring wild type EGFR assessed as reduction in cell viability incubated for 72 hrs by CCK8 assay; format: cell-based; conditions: A-431, 72 h; outline: as §2

Chain of Epidermal growth factor receptor (P00533 25-1210 T790M/L858R limits assumed): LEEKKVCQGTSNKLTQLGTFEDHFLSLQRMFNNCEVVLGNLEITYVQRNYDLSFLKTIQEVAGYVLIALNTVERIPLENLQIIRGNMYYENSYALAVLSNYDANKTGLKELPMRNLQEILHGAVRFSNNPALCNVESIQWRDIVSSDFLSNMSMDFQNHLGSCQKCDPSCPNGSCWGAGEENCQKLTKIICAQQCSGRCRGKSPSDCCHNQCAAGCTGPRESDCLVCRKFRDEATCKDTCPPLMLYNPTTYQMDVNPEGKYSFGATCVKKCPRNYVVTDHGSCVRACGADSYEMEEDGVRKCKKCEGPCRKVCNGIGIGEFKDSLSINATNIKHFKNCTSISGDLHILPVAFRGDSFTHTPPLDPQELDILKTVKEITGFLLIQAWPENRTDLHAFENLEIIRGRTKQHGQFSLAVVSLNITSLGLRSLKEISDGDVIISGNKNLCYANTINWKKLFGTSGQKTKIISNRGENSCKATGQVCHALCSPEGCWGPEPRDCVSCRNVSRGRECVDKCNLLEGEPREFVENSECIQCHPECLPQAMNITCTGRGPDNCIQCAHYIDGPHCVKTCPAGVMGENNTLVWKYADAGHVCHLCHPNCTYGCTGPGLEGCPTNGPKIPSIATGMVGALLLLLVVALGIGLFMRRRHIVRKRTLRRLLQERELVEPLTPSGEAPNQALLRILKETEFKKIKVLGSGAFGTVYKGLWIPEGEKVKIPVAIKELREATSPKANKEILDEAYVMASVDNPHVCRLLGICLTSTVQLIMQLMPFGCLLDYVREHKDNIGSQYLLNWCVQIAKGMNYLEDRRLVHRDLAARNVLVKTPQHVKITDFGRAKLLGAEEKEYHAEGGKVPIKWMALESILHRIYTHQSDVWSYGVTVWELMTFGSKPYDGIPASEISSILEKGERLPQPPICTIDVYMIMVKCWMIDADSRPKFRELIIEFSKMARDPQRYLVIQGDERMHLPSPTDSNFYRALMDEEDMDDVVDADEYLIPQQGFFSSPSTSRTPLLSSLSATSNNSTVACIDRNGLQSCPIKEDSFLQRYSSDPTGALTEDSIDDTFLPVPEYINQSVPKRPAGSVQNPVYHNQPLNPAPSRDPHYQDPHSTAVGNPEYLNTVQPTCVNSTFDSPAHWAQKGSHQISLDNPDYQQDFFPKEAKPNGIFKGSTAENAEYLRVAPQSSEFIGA

## O=C(NO)c1ccccc1Nc1nc(Nc2ccc(OCCN3CCOCC3)cc2)ncc1Cl
[1]
  half-life: 9.51 h
[2]
  Activity: 0.56%
[3]
  Activity: 90.55%
[4]
  Ratio IC50: 10.9
[5]
  IC50: 97.7 nM
[6]
  Activity: Active
[7]
  Activity: 0.01%
[8]
  AUC(0-inf): 45200 ng·h/mL
[9]
  IC50: 625 nM
[10]
  Activity: 4%
[11]
  Activity: 0.14%
[12]
  Activity: 10.83%
[13]
  Activity: 19.16%
[14]
  IC50: 1.1 nM
[15]
  MRT inf: 13.1 h
[16]
  Activity: 0.67%
[17]
  IC50: 23600 nM
[18]
  IC50: 97.8 nM
[19]
  Activity: 64.66%
[20]
  Activity: Active
[21]
  Ratio IC50: 43.4
[22]
  IC50: 3050 nM
[23]
  Activity: 0.31%
[24]
  viability at 2 µM: 8.63%
[25]
  Activity: Active
[26]
  Activity: 15.08%
[27]
  IC50: 169 nM
[28]
  Activity: 0.07%
[29]
  IC50: 1070 nM
